We go through two compounds from ChEMBL document CHEMBL1138738, “Synthesis, in vitro pharmacology, structure-activity relationships, and pharmacokinetics of 3-alkoxy-2-amino-6-fluorobicyclo[3.1.0]hexane-2,6-dicarboxylic acid derivatives as potent and selective group II metabotropic glutamate receptor antagonists” (J Med Chem, 2004).

Structures are written as SMILES. pEC50, pIC50, pKi: −log10 of the molar value.

The nature of series [1]: Half-life in rat upon oral dose of 10 mg/kg. The format is ADME, organism-based. Also on record: dose 10 mg/kg, route oral. The following applies: in vivo. In short, it runs like this: (§1)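 Fasted rats were dosed orally at 3, 10 or 30 mg/kg. Plasma concentration-time profiles were measured by LC/ESI-MS/MS. Cmax, Tmax, elimination half-life and AUCinf were derived per dose group and reported as mean ± deviation.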

The nature of series [2]: Peak plasma concentration in rats upon oral dose of 30 mg/kg. Type of series: ADME, organism-based. The settings on record: rat. Also on record: dose 30 mg/kg, route oral. In a few lines:
as §1

Series [3] has as its target T1, Metabotropic glutamate receptor 5 (Rattus norvegicus, UniProt P31424). As to the kind of experiment: Effective concentration for agonistic activity towards metabotropic glutamate receptor 5 of rat expressed in CHO cells. The format is functional, cell-based.
Series [4] concerns the target T2, Metabotropic glutamate receptor 2 (Rattus norvegicus, UniProt P31421). As to the kind of experiment: Effective concentration for agonistic activity towards metabotropic glutamate receptor 2 of rat expressed in CHO cells. The format is functional, cell-based.
Series [5] deals with T3, Metabotropic glutamate receptor 3 (Rattus norvegicus, UniProt P31422). The series is described as follows: Binding affinity towards metabotropic glutamate receptor 3 of rat expressed in CHO cells was determined by using [3H]MGS-0008. Type of series: cell-based.
T3 sequence (P31422 whole entry): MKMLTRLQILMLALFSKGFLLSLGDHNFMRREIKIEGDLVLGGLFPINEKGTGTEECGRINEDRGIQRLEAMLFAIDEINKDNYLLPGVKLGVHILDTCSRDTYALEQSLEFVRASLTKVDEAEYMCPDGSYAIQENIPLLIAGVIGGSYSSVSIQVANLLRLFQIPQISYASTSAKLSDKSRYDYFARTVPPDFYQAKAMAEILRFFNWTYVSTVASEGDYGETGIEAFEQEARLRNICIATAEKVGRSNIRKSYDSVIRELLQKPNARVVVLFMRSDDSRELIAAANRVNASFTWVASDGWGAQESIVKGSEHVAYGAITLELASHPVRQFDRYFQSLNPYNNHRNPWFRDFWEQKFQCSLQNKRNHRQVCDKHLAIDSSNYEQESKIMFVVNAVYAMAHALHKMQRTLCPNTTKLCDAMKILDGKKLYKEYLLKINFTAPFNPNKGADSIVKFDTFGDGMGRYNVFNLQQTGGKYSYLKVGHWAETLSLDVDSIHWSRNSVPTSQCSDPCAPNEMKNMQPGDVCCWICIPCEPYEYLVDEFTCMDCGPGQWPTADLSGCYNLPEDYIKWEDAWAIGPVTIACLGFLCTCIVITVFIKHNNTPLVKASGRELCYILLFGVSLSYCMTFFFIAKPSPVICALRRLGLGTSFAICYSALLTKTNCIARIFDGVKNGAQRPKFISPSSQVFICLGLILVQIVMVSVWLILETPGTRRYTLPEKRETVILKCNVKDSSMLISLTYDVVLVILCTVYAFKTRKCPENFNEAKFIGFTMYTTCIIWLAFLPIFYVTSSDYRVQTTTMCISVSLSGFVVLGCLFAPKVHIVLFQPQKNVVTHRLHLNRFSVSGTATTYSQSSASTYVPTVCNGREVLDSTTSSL
Series [6] in a line: Peak plasma concentration in rat plasma upon oral dose of 10 mg/kg. The format is ADME, organism-based. Further details: dose 10 mg/kg, route oral. In a few lines: (§2)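 Rats given a single peroral dose of 10 mg/kg. Plasma and cerebrum were sampled at 1, 3, 6 and 24 h. Concentrations were measured by LC/ESI-MS/MS using an internal standard. Detection limits were 1 ng/mL in plasma and 1.5 ng/g in brain. Tmax, Cmax, terminal half-life (lambda z) and predicted AUCinf were derived from the mean time-course levels.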

In series [7] the target is T4, Metabotropic glutamate receptor 6 (Rattus norvegicus, UniProt P35349). As to the kind of experiment: Effective concentration for agonistic activity towards metabotropic glutamate receptor 6 of rat expressed in CHO cells. Type of series: functional, cell-based.
T4 sequence (P35349 whole entry): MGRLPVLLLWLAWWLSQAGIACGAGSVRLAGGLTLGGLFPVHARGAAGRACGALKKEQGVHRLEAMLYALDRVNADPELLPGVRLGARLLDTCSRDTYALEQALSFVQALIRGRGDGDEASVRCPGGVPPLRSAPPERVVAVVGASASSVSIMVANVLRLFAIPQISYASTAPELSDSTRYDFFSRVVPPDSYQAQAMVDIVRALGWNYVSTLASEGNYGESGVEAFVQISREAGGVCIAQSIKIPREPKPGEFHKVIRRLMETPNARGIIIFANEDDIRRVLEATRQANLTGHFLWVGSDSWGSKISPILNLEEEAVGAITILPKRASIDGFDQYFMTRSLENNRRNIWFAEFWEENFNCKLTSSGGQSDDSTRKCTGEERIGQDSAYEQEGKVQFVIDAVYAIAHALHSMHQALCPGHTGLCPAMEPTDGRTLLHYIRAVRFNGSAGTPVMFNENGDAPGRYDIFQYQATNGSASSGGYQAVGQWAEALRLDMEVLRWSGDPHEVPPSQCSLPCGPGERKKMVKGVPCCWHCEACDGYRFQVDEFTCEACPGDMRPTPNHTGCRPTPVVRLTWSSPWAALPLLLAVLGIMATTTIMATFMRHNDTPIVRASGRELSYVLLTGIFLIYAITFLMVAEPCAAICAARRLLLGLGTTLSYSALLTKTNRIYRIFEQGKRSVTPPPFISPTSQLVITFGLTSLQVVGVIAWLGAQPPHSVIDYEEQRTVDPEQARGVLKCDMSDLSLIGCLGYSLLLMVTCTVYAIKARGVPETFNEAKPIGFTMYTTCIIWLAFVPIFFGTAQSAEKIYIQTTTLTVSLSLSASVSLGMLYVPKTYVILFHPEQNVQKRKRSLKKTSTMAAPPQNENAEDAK
Series [8] can be described thus: Peak plasma concentration in rat brain upon oral dose of 10 mg/kg. The format is ADME, organism-based. Further details: dose 10 mg/kg, route oral. In short, it runs like this:
as §2

Series [9] in a line: Peak plasma concentration in rats upon oral dose of 3 mg/kg. The format is ADME, organism-based. Also on record: dose 3 mg/kg, route oral. The settings on record: rat. In short, it runs like this:
as §1

Series [10] deals with T2, Metabotropic glutamate receptor 2. As to the kind of experiment: Binding affinity towards metabotropic glutamate receptor 2 of rat expressed in CHO cells was determined by using [3H]MGS-0008. The format is cell-based.
A short description of series [11]: Concentration of compound in plasma of rat after 24 hr of oral dose 10 mg/kg. Type of series: ADME, organism-based. Further details: dose 10 mg/kg, route oral. In a few lines: as §2
The nature of series [12]: Concentration of compound in brain of rat after 24 hr of oral dose 10 mg/kg. The format is ADME, organism-based. Also on record: dose 10 mg/kg, route oral. In short, it runs like this: as §2
A short description of series [13]: Concentration of compound in plasma of rat after 3h of oral dose 10 mg/kg. Also on record: dose 10 mg/kg, route oral. The format is ADME, organism-based. In short, it runs like this:
as §2

Series [14] is described as follows: Half-life in rat plasma upon oral dose of 10 mg/kg. Type of series: ADME, organism-based. Further details: dose 10 mg/kg, route oral. In short, it runs like this:
as §2

Series [15] can be described thus: Peak plasma concentration in rats upon oral dose of 10 mg/kg. Type of series: ADME, organism-based. Also on record: dose 10 mg/kg, route oral. The following applies: rat. In short, it runs like this: as §1
A short description of series [16]: Half-life in rat upon oral dose of 3 mg/kg. Type of series: ADME, organism-based. The settings on record: in vivo. Further details: dose 3 mg/kg, route oral. In a few lines: as §1
A short description of series [17]: Concentration of compound in brain of rat after 1 hr of oral dose 10 mg/kg. The format is ADME, organism-based. Also on record: dose 10 mg/kg, route oral. In short, it runs like this: as §2
Series [18] addresses T5, Metabotropic glutamate receptor 1 (Rattus norvegicus, UniProt P23385). The series is described as follows: Concentration required to inhibit metabotropic glutamate receptor 1 activity of rat expressed in CHO cells. Type of series: cell-based.
The nature of series [19]: Concentration of compound in plasma of rat after 6 hr of oral dose 10 mg/kg. Type of series: ADME, organism-based. Further details: dose 10 mg/kg, route oral. In short, it runs like this:
as §2

The nature of series [20]: Concentration of compound in plasma of rat after 1 hr of oral dose 10 mg/kg. Also on record: dose 10 mg/kg, route oral. The format is ADME, organism-based. In short, it runs like this:
as §2

A short description of series [21]: Maximum time required to achieve peak plasma concentration upon oral dose of 3 mg/kg to rats. The format is ADME, organism-based. Also on record: dose 3 mg/kg, route oral. The settings on record: rat. In short, it runs like this:
as §1

Series [22] is described as follows: Concentration of compound in brain of rat after 3h of oral dose 10 mg/kg. The format is ADME, organism-based. Further details: dose 10 mg/kg, route oral. In short, it runs like this:
as §2

Series [23] addresses T4, Metabotropic glutamate receptor 6. The series is described as follows: Concentration required to inhibit metabotropic glutamate receptor 6 activity of rat expressed in CHO cells. Type of series: cell-based.
Series [24] is described as follows: Maximum time required to achieve peak plasma concentration in rat brain upon oral dose of 10 mg/kg. The format is ADME, organism-based. Also on record: dose 10 mg/kg, route oral. In short, it runs like this:
as §2

Series [25] can be described thus: Half-life in rat brain upon oral dose of 10 mg/kg. Further details: dose 10 mg/kg, route oral. The format is ADME, organism-based. In short, it runs like this: as §2
Series [26] in a line: Maximum time required to achieve peak plasma concentration upon oral dose of 10 mg/kg to rats. The format is ADME, organism-based. Further details: dose 10 mg/kg, route oral. The following applies: rat. In short, it runs like this:
as §1

Series [27] can be described thus: Maximum time required to achieve peak plasma concentration in rat plasma upon oral dose of 10 mg/kg. The format is ADME, organism-based. Also on record: dose 10 mg/kg, route oral. In a few lines: as §2
Series [28] is described as follows: Half-life in rat upon oral dose of 30 mg/kg. Type of series: ADME, organism-based. Further details: dose 30 mg/kg, route oral. The settings on record: in vivo. In a few lines:
as §1

Series [29] in a line: Concentration of compound in brain of rat after 6 hr of oral dose 10 mg/kg. Also on record: dose 10 mg/kg, route oral. The format is ADME, organism-based. In a few lines: as §2
Series [30] deals with T5, Metabotropic glutamate receptor 1. The series is described as follows: Effective concentration for agonistic activity towards metabotropic glutamate receptor 1 of rat expressed in CHO cells. Type of series: functional, cell-based.
Series [31] can be described thus: Maximum time required to achieve peak plasma concentration upon oral dose of 30 mg/kg to rats. The format is ADME, organism-based. Further details: dose 30 mg/kg, route oral. The settings on record: rat. In a few lines:
as §1

In series [32] the target is T3, Metabotropic glutamate receptor 3. As to the kind of experiment: Concentration required to inhibit metabotropic glutamate receptor 3 activity of rat expressed in CHO cells. Type of series: cell-based.
Series [33] addresses Metabotropic glutamate receptor 4 (Rattus norvegicus, UniProt P31423). As to the kind of experiment: Concentration required to inhibit metabotropic glutamate receptor 4 activity of rat expressed in CHO cells. Type of series: cell-based.
Series [34] addresses T3, Metabotropic glutamate receptor 3. As to the kind of experiment: Effective concentration for agonistic activity towards metabotropic glutamate receptor 3 of rat expressed in CHO cells. The format is functional, cell-based.
Series [35] concerns the target T1, Metabotropic glutamate receptor 5. As to the kind of experiment: Concentration required to inhibit metabotropic glutamate receptor 5 activity of rat expressed in CHO cells. The format is cell-based.
The target in series [36] is Metabotropic glutamate receptor 7 (Rattus norvegicus, UniProt P35400). The series is described as follows: Binding affinity towards metabotropic glutamate receptor 7 of rat expressed in CHO cells was determined by using [3H]LY341495.
Chain of Metabotropic glutamate receptor 7 (P35400 whole entry): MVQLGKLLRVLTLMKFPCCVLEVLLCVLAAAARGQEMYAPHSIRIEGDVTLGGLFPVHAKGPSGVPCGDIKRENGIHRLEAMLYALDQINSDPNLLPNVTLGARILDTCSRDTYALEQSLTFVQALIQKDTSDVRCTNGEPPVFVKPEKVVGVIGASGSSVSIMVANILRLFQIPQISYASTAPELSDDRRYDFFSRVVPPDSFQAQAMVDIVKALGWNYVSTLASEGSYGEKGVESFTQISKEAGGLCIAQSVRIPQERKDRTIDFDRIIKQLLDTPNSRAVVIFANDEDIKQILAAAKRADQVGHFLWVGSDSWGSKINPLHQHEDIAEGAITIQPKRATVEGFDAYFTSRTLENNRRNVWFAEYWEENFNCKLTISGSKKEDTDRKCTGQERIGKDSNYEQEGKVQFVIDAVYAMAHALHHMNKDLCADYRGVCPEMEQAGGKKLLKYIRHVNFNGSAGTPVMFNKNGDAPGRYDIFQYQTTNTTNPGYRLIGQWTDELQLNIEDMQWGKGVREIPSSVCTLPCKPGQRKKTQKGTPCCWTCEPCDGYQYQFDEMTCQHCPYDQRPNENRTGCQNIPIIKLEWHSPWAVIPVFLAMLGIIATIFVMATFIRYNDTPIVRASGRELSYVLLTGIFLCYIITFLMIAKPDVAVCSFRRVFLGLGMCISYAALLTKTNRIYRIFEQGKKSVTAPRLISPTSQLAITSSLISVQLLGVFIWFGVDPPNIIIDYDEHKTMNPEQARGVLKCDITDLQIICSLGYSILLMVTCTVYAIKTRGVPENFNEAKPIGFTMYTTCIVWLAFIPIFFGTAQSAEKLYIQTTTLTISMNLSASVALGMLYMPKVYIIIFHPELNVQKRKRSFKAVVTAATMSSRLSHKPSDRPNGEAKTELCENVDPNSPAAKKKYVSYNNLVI

As a reminder, the half-life is how long it takes for the measured level to halve. High values mean slow decline, low ones rapid decline. One may read the Cmax as the maximum level reached in the sampled fluid or tissue. As usually defined, the pEC50 is the negative decadic logarithm of the EC50, by convention in mol/L. For orientation: pKi means the Ki on a negative log10 scale, so that one unit is a factor of ten. A low value points to a large Ki. As usually defined, the pIC50 is the negative decadic logarithm of the IC50, by convention in mol/L. A low value points to a high IC50. Broadly, the Tmax is the time at which the peak concentration occurs.

T5 sequence (P23385 whole entry): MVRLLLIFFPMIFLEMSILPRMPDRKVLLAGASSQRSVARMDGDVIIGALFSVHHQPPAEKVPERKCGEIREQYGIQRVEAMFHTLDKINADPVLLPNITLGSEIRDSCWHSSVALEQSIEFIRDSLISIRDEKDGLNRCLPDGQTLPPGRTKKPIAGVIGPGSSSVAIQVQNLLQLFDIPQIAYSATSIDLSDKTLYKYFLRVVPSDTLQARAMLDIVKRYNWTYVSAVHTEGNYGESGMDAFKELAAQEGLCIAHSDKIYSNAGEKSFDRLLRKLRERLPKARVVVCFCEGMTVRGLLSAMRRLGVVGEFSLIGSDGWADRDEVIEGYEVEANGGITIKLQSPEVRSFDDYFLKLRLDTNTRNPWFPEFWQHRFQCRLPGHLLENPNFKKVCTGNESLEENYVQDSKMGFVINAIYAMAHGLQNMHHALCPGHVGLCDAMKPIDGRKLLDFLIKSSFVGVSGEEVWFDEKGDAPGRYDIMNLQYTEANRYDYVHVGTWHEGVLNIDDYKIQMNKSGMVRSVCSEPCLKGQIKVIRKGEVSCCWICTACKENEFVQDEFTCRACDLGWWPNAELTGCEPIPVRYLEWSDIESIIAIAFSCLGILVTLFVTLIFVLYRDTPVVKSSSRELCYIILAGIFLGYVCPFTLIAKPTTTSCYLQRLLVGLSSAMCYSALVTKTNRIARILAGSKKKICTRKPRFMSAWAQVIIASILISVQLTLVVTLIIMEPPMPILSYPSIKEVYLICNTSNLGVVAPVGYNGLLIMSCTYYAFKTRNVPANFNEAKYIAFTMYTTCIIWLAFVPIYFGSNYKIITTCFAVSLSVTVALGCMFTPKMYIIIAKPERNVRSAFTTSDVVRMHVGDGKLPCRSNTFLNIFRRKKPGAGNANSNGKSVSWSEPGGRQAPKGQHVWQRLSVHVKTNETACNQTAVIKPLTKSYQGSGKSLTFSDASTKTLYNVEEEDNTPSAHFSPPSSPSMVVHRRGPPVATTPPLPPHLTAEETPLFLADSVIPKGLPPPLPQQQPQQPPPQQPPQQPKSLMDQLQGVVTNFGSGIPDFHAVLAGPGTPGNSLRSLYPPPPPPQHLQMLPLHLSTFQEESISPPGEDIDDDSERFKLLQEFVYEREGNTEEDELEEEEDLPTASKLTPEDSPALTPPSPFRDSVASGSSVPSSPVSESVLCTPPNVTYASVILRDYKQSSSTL
T1 sequence (P31424 whole entry): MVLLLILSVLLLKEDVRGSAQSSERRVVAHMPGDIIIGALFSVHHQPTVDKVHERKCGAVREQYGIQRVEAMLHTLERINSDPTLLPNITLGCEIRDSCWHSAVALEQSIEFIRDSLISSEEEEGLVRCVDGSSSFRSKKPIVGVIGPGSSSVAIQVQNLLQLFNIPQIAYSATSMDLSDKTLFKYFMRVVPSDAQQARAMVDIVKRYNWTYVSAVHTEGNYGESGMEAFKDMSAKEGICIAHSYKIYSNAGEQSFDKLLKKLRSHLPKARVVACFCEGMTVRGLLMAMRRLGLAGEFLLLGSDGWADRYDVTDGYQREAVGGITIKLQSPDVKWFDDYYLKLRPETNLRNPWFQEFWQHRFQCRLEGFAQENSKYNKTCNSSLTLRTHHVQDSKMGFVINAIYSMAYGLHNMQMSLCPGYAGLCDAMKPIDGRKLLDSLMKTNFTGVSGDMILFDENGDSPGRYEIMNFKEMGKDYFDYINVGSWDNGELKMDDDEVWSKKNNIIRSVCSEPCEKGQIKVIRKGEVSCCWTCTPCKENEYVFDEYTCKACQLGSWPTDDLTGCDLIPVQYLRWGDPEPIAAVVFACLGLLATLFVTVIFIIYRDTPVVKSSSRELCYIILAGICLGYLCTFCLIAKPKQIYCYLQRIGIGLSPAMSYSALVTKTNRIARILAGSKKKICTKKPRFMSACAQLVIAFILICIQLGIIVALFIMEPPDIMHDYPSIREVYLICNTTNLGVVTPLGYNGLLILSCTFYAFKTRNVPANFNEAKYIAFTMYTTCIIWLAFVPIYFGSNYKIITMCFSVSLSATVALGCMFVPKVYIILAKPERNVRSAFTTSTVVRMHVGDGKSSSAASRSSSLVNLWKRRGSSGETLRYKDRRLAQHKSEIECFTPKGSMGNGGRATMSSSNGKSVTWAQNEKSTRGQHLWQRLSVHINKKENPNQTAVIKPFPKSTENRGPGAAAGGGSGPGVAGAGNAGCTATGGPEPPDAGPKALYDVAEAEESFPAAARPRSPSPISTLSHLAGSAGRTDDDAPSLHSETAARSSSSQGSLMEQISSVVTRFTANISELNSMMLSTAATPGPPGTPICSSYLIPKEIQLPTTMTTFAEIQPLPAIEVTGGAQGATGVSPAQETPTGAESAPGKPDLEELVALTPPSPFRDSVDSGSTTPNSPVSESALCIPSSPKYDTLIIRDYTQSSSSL

Turning to `N[C@]1(C(=O)O)[C@H]2[C@@H](C[C@H]1OCc1ccc(Cl)c(Cl)c1)[C@]2(F)C(=O)O`, the half-life in series [1] is 2.76 h; in series [14], 2.3 h; in [16], 2.15 h; in [25] it was 10.9 h; in series [28], 2.77 h. In addition, the Cmax was 2960 ng/mL in series [2]; 492 ng/mL in [6]; 13.2 ng/mL in series [8]; 214 ng/mL in series [9]; 932 ng/mL in series [15]. Besides, the negative-log EC50 (pEC50) in [3], in [4], in series [7], in [30] and in series [34] was less than 4.00 throughout. For the same compound, the pKi in series [5] is 8.35; in [10] it was 8.62; in series [36], 6.18. The concentration at 24 h in [11] amounted to 2.1 ng/mL; in [12], 4.22 ng/mL. Also, the values for the concentration at 3 h in series [13] and in series [22] were 429 ng/mL and 8.02 ng/mL, respectively. Also, the concentration at 1 h in series [17] is 3.88 ng/mL; in [20], 364 ng/mL. Further, the pIC50 in [18] is 4.03; in [23], 5.69; in [32], 7.62; in series [33], 5.76; in [35] it was 3.93. Also, the values for the concentration at 6 h in series [19] and in [29] were 492 ng/mL and 13.2 ng/mL, respectively. The Tmax in [21] is 2 h; in series [24], 6 h; in series [26], 2.7 h; in [27] it was 6 h; in series [31], 3.3 h.

Turning to `N[C@](CC1c2ccccc2Oc2ccccc21)(C(=O)O)[C@H]1C[C@@H]1C(=O)O`, the pEC50 in [3], in [7] and in series [30] was less than 4.00 in each case. The pIC50 in [18] was 5.05; in series [23], 5.94; in [33], 5.58; in series [35], 4.94. This compound showed a pKi in [36] of 6.96.
